Test results published in ChEMBL document CHEMBL4613263, “Optimization of Tetrahydroindazoles as Inhibitors of Human Dihydroorotate Dehydrogenase and Evaluation of Their Activity and In Vitro Metabolic Stability” (J Med Chem, 2020).
≈ marks a conversion by molar mass, not a printed value. Calls of active or inactive are those of the source. No cut-off for these calls is given here.

Assays:
[1] = molecular target: T1, Dihydroorotate dehydrogenase (quinone), mitochondrial (Homo sapiens, UniProt Q02127); experiment: Inhibition of recombinant human DHODH using dihydroorotic acid as substrate in presence of 2 nM of DHODH by DCIP assay
T1 sequence (Q02127 whole entry): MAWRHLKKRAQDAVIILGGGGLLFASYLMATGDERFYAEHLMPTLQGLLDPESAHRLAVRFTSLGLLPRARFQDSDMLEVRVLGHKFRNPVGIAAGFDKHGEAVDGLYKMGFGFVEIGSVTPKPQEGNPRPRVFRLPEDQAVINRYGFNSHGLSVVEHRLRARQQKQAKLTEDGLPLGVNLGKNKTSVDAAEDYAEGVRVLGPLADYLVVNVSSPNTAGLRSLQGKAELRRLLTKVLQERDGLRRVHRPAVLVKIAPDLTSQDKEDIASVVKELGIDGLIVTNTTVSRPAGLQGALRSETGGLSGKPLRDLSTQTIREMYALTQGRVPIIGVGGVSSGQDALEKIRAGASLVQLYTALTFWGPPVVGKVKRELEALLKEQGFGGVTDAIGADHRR

[2] = Kinetic aqueous solubility of compound in Prima HT solution at pH 7.4 incubated for 4 hrs by UV-spectrophotometry; assay type: physicochemical; conditions: read-out: Kinetic_solubility
Method in brief: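 20 mM DMSO stocks diluted 100× into Prima HT buffer at pH 7.4 and shaken 4 h at rt. Samples filtered through 0.22 µm, mixed 1:1 with isopropanol and scanned by UV from 190–400 nm against stock reference standards.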

[3] = molecular target: T1, Dihydroorotate dehydrogenase (quinone), mitochondrial; experiment: Inhibition of DHOH in human ARN8 cells assessed as increase in YOYO3 positive cells at 20 nM incubated for 48 hrs in presence of 100 uM […], uridine measured every 2 hrs by YOYO-3 staining based live cell imaging analysis
Method in brief: (§1)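 ARN8 cells seeded at 4×10^3 per well and left 24 h, then given 20 nM compound in medium containing 2 µM caspase-3/7 substrate and 0.3 µM YOYO-3 (0.2% DMSO). Where indicated, 100 µM uridine or 20 µM Z-VAD-FMK was added. Cells imaged every 2 h for 48.5 h in an IncuCyte. Positive-cell counts per mm² normalized to confluence %; mean ± SD of three technical replicates.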

[4] = molecular target: T1, Dihydroorotate dehydrogenase (quinone), mitochondrial; experiment: Inhibition of DHODH in human ARN8 cells assessed as induction of DNA damage by measuring increase in gammaH2AX level at 20 nM incubated for 24 hrs in presence of 100 uM […], uridine by Western blot analysis; assay type: cell-based
Method in brief: (§2)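 ARN8 cells seeded at 15×10^4 per well and left 24 h. Treated 24 h at 20 nM, or with etoposide at 20 µM for 1 h, with 100 µM uridine where indicated. Lysates made in LDS buffer and protein-normalized, then run on 4–15% gels and transferred to PVDF. Phospho-proteins blocked in BSA, others in milk; primary antibodies overnight at 4 °C, ECL detection. Loading judged by stain-free total protein.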

[5] = Cytotoxicity against human HNDF cells assessed as reduction in cell viability incubated for 72 hrs in presence of 100 uM […], uridine by SRB assay; assay type: cell-based
Method in brief: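 Normal dermal fibroblasts seeded at 15×10^2 per well and left 24 h, then treated 72 h in medium with 0.1% DMSO final plus 100 µM uridine. Fixed with TCA, stained with 0.4% SRB, dye dissolved in Tris and read at 490 nm. Growth/viability given as % of DMSO control; mean ± SD of three technical replicates.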

[6] = molecular target: T1, Dihydroorotate dehydrogenase (quinone), mitochondrial; experiment: Inhibition of DHODH in human ARN8 cells assessed as DNA damage by measuring Chk1 phosphorylation at Ser345 at 20 nM incubated for 24 hrs by Western blot analysis; assay type: cell-based
Method in brief: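 ARN8 cells treated 24 h before lysis in LDS buffer and protein normalization. Western blot blocked in 5% BSA/TBS-T, primary antibody overnight at 4 °C, HRP secondary and ECL detection. Loading taken from stain-free total protein.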

[7] = molecular target: T1, Dihydroorotate dehydrogenase (quinone), mitochondrial; experiment: Inhibition of DHODH in human ARN8 cells assessed as induction of DNA damage by measuring increase in gammaH2AX level at 20 nM incubated for 24 hrs by Western blot analysis; assay type: cell-based; method in brief: as §2
[8] = molecular target: T1, Dihydroorotate dehydrogenase (quinone), mitochondrial; experiment: Inhibition of DHOH in human ARN8 cells assessed as increase in YOYO3 positive cells at 20 nM incubated for 48 hrs measured every 2 hrs by YOYO-3 staining based live cell imaging analysis; method in brief: as §1
[9] = molecular target: T1, Dihydroorotate dehydrogenase (quinone), mitochondrial; experiment: Inhibition of DHODH in human ARN8 cells assessed as induction of DNA damage by measuring increase in p53 phosphorylation at Ser15 at 20 nM incubated for 24 hrs in presence of pan-caspase inhibitor, Z-VAD-FMK by Western blot analysis; assay type: cell-based
Method in brief: (§3)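 ARN8 cells treated 24 h at 20 nM, with 20 µM Z-VAD-FMK or vehicle added 4.5 h before harvest. Etoposide arm was 20 µM for 1 h alongside Z-VAD-FMK. Lysates normalized for protein and analysed by western blot for p53, p-Ser15 p53, γ-H2AX, H2AX and cleaved PARP (85 kDa) against stain-free total-protein loading.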

[10] = molecular target: T1, Dihydroorotate dehydrogenase (quinone), mitochondrial; experiment: Inhibition of DHODH in human ARN8 cells assessed as increase in p53 level at 20 nM incubated for 24 hrs in presence of pan-caspase inhibitor, Z-VAD-FMK by Western blot analysis; assay type: cell-based; method in brief: as §3
[11] = molecular target: T1, Dihydroorotate dehydrogenase (quinone), mitochondrial; experiment: Inhibition of DHOH in human ARN8 cells assessed as increase in cleaved PARP level at 20 nM incubated for 24 hrs by Western blot analysis; assay type: cell-based; method in brief: as §3
[12] = molecular target: T1, Dihydroorotate dehydrogenase (quinone), mitochondrial; experiment: Inhibition of DHODH in human ARN8 cells assessed as increase in p53 level at 20 nM incubated for 24 hrs by Western blot analysis; assay type: cell-based; method in brief: as §2

- IC50 [1]: 2.3 nM
- solubility kinetic at 4 h [2]: 74 µM (≈ 28.1 µg/mL)
- inhibition [3]: inactive
- inhibition [8]: Active
- inhibition [10]: Active
- inhibition [11]: Active
- inhibition [12]: Active
Compound: O=C(N[C@@H]1CCCc2c1cnn2-c1ccccc1F)c1ncn2c1CCCC2
- inhibition [4]: inactive
- Activity [5]: Toxic
- inhibition [6]: inactive
- inhibition [7]: Active
- inhibition [9]: Active
